We go through 8 compounds from ChEMBL document CHEMBL4393666, “Synthesis and Anti-HCV Activities of 4'-Fluoro-2'-Substituted Uridine Triphosphates and Nucleotide Prodrugs: Discovery of 4'-Fluoro-2'- C-methyluridine 5'-Phosphoramidate Prodrug (AL-335) for the Treatment of Hepatitis C Infection” (J Med Chem, 2019).

Activity calls are given as the source filed them. No cut-off for these calls is given here.

The target in data set [1] is DNA-directed RNA polymerase, mitochondrial (Homo sapiens, UniProt O00411). Briefly: Inhibition of human mitochondrial DNA-dependent RNA polymerase activity at 100 uM using 33P-RNA/DNA primer/template by phosphor-imaging analysis.
A further data set has as its target T1, DNA polymerase alpha (Homo sapiens, UniProt P09884).
T1 sequence (P09884 whole entry): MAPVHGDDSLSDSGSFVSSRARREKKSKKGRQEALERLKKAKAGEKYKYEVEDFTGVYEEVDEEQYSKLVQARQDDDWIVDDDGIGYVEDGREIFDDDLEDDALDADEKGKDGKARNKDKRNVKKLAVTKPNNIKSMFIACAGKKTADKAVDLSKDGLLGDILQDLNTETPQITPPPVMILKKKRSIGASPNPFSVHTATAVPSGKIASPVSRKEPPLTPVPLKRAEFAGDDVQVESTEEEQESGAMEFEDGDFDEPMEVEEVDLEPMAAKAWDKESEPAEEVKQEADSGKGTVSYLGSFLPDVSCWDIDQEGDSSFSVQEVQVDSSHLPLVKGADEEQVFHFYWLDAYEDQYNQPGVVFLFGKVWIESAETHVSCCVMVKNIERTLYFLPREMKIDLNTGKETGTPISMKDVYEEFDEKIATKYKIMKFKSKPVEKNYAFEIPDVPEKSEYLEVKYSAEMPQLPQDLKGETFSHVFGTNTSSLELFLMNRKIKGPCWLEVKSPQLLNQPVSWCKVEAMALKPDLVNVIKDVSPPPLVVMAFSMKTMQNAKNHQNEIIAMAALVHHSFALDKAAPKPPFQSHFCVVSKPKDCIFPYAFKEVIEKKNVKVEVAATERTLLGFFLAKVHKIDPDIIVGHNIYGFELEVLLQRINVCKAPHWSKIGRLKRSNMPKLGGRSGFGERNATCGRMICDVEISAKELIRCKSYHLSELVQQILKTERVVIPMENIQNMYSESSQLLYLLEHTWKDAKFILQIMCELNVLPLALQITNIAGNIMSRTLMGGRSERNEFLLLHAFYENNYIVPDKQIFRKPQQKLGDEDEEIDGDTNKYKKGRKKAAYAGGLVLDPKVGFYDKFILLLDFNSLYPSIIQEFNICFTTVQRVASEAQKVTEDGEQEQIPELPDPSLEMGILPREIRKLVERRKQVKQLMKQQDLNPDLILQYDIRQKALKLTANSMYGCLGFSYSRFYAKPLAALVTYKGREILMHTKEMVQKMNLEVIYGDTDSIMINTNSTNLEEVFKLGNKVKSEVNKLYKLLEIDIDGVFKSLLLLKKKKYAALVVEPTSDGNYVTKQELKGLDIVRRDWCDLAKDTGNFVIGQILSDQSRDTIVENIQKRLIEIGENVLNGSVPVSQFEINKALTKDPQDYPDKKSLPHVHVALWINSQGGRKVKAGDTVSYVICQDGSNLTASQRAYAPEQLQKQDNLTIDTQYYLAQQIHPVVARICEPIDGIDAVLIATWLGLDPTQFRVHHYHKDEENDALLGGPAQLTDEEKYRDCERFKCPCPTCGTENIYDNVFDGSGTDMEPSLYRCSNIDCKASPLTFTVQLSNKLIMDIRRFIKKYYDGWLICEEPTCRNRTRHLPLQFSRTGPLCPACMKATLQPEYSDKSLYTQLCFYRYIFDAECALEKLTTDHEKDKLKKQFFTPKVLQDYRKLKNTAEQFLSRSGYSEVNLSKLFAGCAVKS
Briefly: Inhibition of human DNA polymerase-alpha assessed as reduction in [3H]dTTP incorporation in to activated calf thymus DNA substrate at 100 uM by scintillation counting method relative to control. Conditions: human DNA polymerase-alpha enzyme, probe [3H]dTTP.

The nature of data set [2]: Inhibition of RNA polymerase 2 in human HeLa cell nuclear extract assessed as reduction in RNA transcription by PAGE analysis. Type of data set: cell-based. The gist of the method:
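In vitro transcription by RNA polymerase II in HeLa cell nuclear extract; RNA products resolved on 6% TBE-urea polyacrylamide gels.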

A further data set has as its target DNA polymerase beta (Homo sapiens, UniProt P06746). As to the kind of experiment: Inhibition of human DNA polymerase-beta assessed as reduction in [3H]dTTP incorporation in to activated calf thymus DNA substrate at 100 uM by scintillation counting method relative to control. Conditions: human DNA polymerase-beta enzyme, probe [3H]dTTP.
The target of another data set is T2, DNA polymerase gamma (Homo sapiens, UniProt P54098).
T2 sequence (P54098 whole entry): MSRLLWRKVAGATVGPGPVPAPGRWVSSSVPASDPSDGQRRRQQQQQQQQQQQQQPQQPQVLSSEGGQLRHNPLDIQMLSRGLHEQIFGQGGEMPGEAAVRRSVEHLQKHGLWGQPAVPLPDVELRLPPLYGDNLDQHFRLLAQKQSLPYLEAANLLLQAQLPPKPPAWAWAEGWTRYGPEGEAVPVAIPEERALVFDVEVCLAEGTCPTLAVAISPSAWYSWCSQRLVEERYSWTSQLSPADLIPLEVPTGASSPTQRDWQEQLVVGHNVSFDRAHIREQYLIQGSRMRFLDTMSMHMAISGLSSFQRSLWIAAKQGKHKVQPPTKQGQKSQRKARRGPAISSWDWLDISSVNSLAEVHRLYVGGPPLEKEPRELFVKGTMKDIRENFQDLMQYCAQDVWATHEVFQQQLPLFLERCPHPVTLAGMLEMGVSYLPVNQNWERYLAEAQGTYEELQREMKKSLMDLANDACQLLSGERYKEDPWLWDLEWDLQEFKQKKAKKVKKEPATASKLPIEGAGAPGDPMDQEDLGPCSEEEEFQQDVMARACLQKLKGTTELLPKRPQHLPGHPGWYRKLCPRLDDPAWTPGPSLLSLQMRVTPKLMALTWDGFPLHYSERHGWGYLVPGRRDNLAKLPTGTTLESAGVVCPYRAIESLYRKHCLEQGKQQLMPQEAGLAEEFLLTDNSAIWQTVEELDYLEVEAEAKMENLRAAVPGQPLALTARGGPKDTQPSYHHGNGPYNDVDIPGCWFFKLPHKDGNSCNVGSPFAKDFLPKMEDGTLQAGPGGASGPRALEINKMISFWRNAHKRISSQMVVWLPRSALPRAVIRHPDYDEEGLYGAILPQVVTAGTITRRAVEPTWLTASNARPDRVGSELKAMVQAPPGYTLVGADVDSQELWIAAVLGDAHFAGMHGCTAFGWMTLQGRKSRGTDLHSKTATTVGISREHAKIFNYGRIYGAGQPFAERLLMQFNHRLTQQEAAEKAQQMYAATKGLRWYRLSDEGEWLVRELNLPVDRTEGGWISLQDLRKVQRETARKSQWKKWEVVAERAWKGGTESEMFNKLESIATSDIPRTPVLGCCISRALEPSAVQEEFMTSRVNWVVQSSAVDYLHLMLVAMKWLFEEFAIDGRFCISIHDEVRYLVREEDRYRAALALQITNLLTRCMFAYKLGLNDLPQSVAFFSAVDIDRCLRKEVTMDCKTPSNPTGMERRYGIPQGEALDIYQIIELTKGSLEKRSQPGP
Briefly: Inhibition of human DNA polymerase-gamma assessed as reduction in [3H]dTTP incorporation in to activated calf thymus DNA substrate at 100 uM by scintillation counting method relative to control. As to conditions: human DNA polymerase-gamma enzyme, probe [3H]dTTP.

Data set [3] deals with RNA-directed RNA polymerase (Hepacivirus hominis, UniProt O39930). Briefly: Inhibition of HCV NS5B RNA-dependent RNA polymerase activity assessed as reduction in radiolabeled-CTP incorporation into RNA using cIRES template measured after 2 hrs by microscintillation counting method.
In data set [4] the target is RNA-directed RNA polymerase (Hepacivirus hominis) (UniProt O39930). Briefly: Inhibition of HCV NS5B RNA-dependent RNA polymerase assessed as chain termination of RNA synthesis by measuring reduction in UTP incorporation at 100 uM using 33P-labeled 5'-GG-3'/5'-AUGUAUAAUUAUUGUAGCC-3' as primer/template measured after 2 hrs by phosphor-screening analysis. The gist of the method: (§1)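 Recombinant NS5B (2 μM) with 1 μM template and 0.5 μM 33P-labeled GG primer in 40 mM Tris-HCl pH 8, 3 mM DTT, 20 mM NaCl, 6 mM MgCl2. Started with combinations of CTP, ATP, UTP, test NTP and 3'-dUTP, each 100 μM; 2 h at 30°C. Samples denatured 95°C 5 min, resolved on 22.5% polyacrylamide urea sequencing gel, phosphor-screen imaged.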

Data set [5] has the same target. Briefly: Inhibition of HCV NS5B RNA-dependent RNA polymerase assessed as chain termination of RNA synthesis by measuring reduction in dUTP incorporation at 100 uM using 33P-labeled 5'-GG-3'/5'-AUGUAUAAUUAUUGUAGCC-3' as primer/template measured after 2 hrs by phosphor-screening analysis. The gist of the method: as §1
Data set [6] is described as follows: Cytotoxicity against human HeLa cells treated for 8 days measured post-last dose by Celltiter-glo luminescent assay. The format is cell-based. The method in brief:
(§2)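 Cells at 1×10^5/well on collagen I, first kept 8 days in recommended medium without drug. Then compound exposure for 8 days, refed every other day. Viability by CellTiter-Glo luminescence; CC50 by curve fitting.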
(In general: ATP-based viability assays read luminescence as a measure of living cells.)

Data set [7] is described as follows: Cytotoxicity against human U937 cells treated for 8 days measured post-last dose by Celltiter-glo luminescent assay. Type of data set: cell-based, U-937. The method in brief: as §2
Data set [8] in a line: Cytotoxicity against human A549 cells treated for 8 days measured post-last dose by Celltiter-glo luminescent assay. The format is cell-based. The method in brief:
as §2

Data set [9] can be described thus: Cytotoxicity against human MT4 cells treated for 8 days measured post-last dose by Celltiter-glo luminescent assay. The format is cell-based. The gist of the method: as §2
Data set [10] can be described thus: Cytotoxicity against human HepG2 cells treated for 8 days measured post-last dose by Celltiter-glo luminescent assay. The format is cell-based. The method in brief: as §2
Data set [11] can be described thus: Cytotoxicity against human HuH7 cells treated for 8 days measured post-last dose by Celltiter-glo luminescent assay. Type of data set: cell-based, Huh-7. The gist of the method: as §2

Chain of RNA-directed RNA polymerase (O39930 whole entry): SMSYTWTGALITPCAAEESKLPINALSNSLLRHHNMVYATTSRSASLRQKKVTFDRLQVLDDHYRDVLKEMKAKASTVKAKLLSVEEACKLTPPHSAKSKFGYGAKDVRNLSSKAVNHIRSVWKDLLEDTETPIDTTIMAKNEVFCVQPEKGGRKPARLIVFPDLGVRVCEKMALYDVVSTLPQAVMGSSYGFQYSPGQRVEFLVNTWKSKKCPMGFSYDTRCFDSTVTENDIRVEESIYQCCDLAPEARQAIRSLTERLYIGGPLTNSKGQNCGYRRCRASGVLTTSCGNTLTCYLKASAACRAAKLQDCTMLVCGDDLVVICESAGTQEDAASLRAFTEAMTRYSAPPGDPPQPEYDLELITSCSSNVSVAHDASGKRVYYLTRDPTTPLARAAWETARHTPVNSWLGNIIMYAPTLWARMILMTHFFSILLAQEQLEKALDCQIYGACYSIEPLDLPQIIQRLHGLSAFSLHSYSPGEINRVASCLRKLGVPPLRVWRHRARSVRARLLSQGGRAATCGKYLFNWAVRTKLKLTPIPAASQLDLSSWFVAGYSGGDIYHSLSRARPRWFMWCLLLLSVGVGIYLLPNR
Chain of DNA-directed RNA polymerase, mitochondrial (O00411 whole entry): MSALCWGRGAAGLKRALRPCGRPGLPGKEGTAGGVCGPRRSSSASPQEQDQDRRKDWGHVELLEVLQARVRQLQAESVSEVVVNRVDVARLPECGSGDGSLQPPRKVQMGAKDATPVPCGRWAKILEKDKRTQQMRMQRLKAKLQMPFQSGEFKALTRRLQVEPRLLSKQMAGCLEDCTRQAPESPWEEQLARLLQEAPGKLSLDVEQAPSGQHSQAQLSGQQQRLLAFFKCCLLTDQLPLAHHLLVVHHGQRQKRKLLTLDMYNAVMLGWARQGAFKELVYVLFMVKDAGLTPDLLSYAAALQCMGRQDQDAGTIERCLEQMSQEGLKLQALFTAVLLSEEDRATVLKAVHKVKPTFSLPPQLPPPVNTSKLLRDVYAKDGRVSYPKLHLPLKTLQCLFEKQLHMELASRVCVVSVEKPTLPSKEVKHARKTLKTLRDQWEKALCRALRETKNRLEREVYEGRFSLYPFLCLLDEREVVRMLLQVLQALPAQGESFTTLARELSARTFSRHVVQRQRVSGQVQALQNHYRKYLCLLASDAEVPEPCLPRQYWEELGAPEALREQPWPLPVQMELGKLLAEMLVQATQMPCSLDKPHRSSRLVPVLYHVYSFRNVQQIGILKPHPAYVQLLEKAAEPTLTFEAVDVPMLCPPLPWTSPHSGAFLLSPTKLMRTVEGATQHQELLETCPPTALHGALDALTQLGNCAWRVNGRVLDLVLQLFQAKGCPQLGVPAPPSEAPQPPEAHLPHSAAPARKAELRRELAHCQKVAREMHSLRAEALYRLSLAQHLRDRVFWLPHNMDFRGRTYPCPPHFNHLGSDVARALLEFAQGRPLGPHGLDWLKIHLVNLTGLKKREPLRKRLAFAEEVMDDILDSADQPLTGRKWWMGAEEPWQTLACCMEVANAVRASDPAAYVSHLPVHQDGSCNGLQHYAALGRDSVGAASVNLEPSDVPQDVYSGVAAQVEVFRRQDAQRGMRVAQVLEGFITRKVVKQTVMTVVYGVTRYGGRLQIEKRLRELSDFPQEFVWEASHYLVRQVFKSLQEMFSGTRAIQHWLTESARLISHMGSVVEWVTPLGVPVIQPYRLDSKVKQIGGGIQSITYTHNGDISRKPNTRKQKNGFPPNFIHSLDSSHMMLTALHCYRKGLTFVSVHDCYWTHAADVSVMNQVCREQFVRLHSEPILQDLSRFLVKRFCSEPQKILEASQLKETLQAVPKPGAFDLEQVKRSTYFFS
Chain of RNA-directed RNA polymerase (Hepacivirus hominis) (O39930 1-591): as the sequence (O39930 whole entry) above

As a reminder, the inhibition is the change of the read-out against control, counted positive when it falls. As usually defined, the IC50 is the point on the concentration scale where inhibition reaches its midpoint. Take `C[C@@]1(O)[C@H](O)[C@@H](COP(=O)(O)OP(=O)(O)OP(=O)(O)O)O[C@H]1n1ccc(=O)[nH]c1=O`: the “inhibition (INH)” value in [1] is “Active”. The inhibition at 100 µM at DNA polymerase alpha was 22.4%; at DNA polymerase beta it was -0.008%; on DNA polymerase gamma it was 14.6%. Besides, the IC50 in [2] was over 100 µM.

Regarding `C[C@]1(F)[C@H](n2ccc(=O)[nH]c2=O)O[C@](F)(COP(=O)(O)OP(=O)(O)OP(=O)(O)O)[C@H]1O`, the inhibition at 100 µM at DNA polymerase alpha was 40.9%; at DNA polymerase beta, 15.2%; on DNA polymerase gamma, -10%. Besides, the IC50 was over 100 µM in data set [2] and 860 nM in [3].

On to `C[C@]1(O)[C@H](n2ccc(=O)[nH]c2=O)O[C@](F)(COP(=O)(O)OP(=O)(O)OP(=O)(O)O)[C@H]1O` [ADAFOSBUVIR 5'-TRIPHOSPHATE], for which the “inhibition (INH)” value in [1] was “Not Active”. Also, the inhibition at 100 µM at DNA polymerase alpha worked out at 16.1%; on DNA polymerase beta, 12.6%; on DNA polymerase gamma, 9.6%. The results for the IC50 in data set [2] and in [3] were over 100 µM and 140 nM, respectively. For the same compound, the inhibition entry in [4] and in [5] was “Active” in each case.

On to `C[C@]1(Cl)[C@H](n2ccc(=O)[nH]c2=O)O[C@](F)(COP(=O)(O)OP(=O)(O)OP(=O)(O)O)[C@H]1O`, for which the “inhibition (INH)” value in data set [1] is given as “Not Active”. For the same compound, the inhibition at 100 µM on DNA polymerase alpha stood at 19.7%; at DNA polymerase beta, 24.3%; at DNA polymerase gamma, 18.4%. Also, the IC50 in [2] was over 100 µM; in data set [3], 110 nM.

Consider `O=c1ccn([C@@H]2O[C@H](COP(=O)(O)OP(=O)(O)OP(=O)(O)O)[C@@H](O)[C@]2(F)Cl)c(=O)[nH]1`, for which the inhibition at 100 µM at DNA polymerase alpha stood at 70.8%; at DNA polymerase beta it was 24.7%; at DNA polymerase gamma, 15.7%. The IC50 in data set [2] is over 100 µM; in data set [3], 300 nM.

In the case of `C[C@@]1(F)[C@H](O)[C@@H](COP(=O)(O)OP(=O)(O)OP(=O)(O)O)O[C@H]1n1ccc(=O)[nH]c1=O` [GS-461203], the inhibition at 100 µM on DNA polymerase alpha is 58.2%; on DNA polymerase beta, 14%; at DNA polymerase gamma, 9.2%. Besides, the IC50 in [2] is over 100 µM.

As a reminder, the CC50 is the concentration at which the toxic effect on the cells reaches its halfway point. A higher CC50 goes with lower toxicity to the cells. Regarding `COc1nc(N)nc2c1ncn2[C@@H]1O[C@H](COP(=O)(N[C@@H](C)C(=O)OCC(C)(C)C)Oc2cccc3ccccc23)[C@@H](O)[C@@]1(C)O` (some centres undefined) [BMS-986094], the CC50 at 192 h was 13.4 µM in [6]; 170 nM in data set [7]; 7.8 µM in data set [8]; 960 nM in [9]; 1500 nM in data set [10]; 350 nM in [11].

As for `C[C@@]1(Cl)[C@H](O)[C@@H](COP(=O)(O)OP(=O)(O)OP(=O)(O)O)O[C@H]1n1ccc(=O)[nH]c1=O` [4A-TP], in [1], the “inhibition (INH)” value is listed as “Active”. Further, the inhibition at 100 µM at DNA polymerase alpha was found to be 34.5%; at DNA polymerase beta, 22.6%; at DNA polymerase gamma it was 9.5%. Also, the IC50 in data set [2] was over 100 µM.
